This is a sample that favours compounds with a hit; in the whole collection about 0.6% have one here.
TNAP inh hi DEA – human TNAP enzyme inhibitors, primary screen, biochemical, luminescent, high phosphate acceptor level, uHTS; purified TNAP, CDP-star luminescence, 1 M DEA; inhibition, % at 20 µM; 0.03% of 200,000 active;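 active = over 50% inhibition of tissue-nonspecific alkaline phosphatase at 20 µM in the single-dose screen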;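 note: plate controls were DMSO wells for no effect and EDTA-quenched wells as full inhibition for full effect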
Target sequence (P05186 whole entry, looked up): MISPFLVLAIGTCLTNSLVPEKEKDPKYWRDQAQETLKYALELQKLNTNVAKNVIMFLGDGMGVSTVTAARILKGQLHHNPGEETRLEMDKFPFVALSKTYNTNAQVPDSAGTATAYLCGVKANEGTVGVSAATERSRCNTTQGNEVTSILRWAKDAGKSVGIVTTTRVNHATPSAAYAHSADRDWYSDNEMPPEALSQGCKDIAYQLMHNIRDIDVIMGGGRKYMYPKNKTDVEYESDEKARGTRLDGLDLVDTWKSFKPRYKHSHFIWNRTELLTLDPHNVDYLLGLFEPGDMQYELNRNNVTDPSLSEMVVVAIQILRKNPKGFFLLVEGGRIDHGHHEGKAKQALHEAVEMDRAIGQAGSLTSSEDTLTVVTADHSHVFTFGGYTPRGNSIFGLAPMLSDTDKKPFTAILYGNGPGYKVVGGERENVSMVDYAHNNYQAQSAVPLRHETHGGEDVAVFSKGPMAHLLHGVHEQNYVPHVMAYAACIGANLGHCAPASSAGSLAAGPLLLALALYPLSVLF
Rad51 HR inh – human RAD51 strand exchange inhibitors, primary screen, biochemical, fluorescence. DNA repair protein RAD51 homolog 1 (Homo sapiens), Q06609. hRad51 DNA strand exchange, fluorescence dequenching. inhibition, % at 10 µM. 0.085% of 200,000 active. AID 1385, 2008;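 active = inhibition above 40% at the single screening dose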;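 note: 0% = DMSO control wells and 100% = blanks with heterologous ssDNA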
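System: human Rad51 nucleoprotein filaments preassembled on unlabelled ssDNA. Reagent: labelled 47-mer dsDNA for strand exchange. Schedule: 30-min compound preincubation and 15-min exchange, both room temperature. Measured by: FRET fluorescence dequenching, excitation 485 nm, emission 520 nm. Read-out: Fluorescence-based percent inhibition, control- and blank-normalised. Benchmarks: plate controls and plate blanks.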
TNAP inh noacc – human TNAP enzyme inhibitors, primary screen, biochemical, luminescent, no phosphate acceptor, uHTS; 0.26% of 200,000 active; Alkaline phosphatase, tissue-nonspecific isozyme (Homo sapiens), P05186; purified TNAP, CDP-star luminescence, 30 min; inhibition, % at 20 µM;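 active = tissue-nonspecific alkaline phosphatase inhibition above about 50% at 20 µM in the single-dose screen, limit read from the data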;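 note: 0% = DMSO negative control and 100% = EDTA positive control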
PMI activator – activators of human PMI, primary screen, biochemical, fluorescence intensity, near-Km mannose 6-phosphate; activation factor at 20 µM; 0.005% of 190,000 active; purified human PMI, coupled resazurin fluorescence, 20 min; hits give high values; 1 = vehicle control, 0 substrate-free wells; Mannose-6-phosphate isomerase (Homo sapiens), P34949;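 active = activation factor of 2 or more at 20 µM, relative to plate controls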
TNAP act hi DEA – TNAP activators at high phosphate acceptor level, primary screen, biochemical, luminescence, uHTS; Alkaline phosphatase, tissue-nonspecific isozyme (Homo sapiens), P05186; purified TNAP, CDP-star luminescence, 1 M DEA, 30 min; hits give high values; 0 = EDTA background, 1 = DMSO-only activity; activation factor at 20 µM; 200,000 tested, under 10 active; AID 1136, 2008;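 active = activation factor at least 2 at 20 µM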
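Dosing: 20 µM single point. System: human TNAP. Amount: TNAP 1/800 final. Incubation: 30 min, room temperature. Read-out: TNAP activation factor scaled between EDTA and DMSO control wells. Signal: luminescence from CDP-star hydrolysis. Medium: 1 M DEA, pH 9.8, Mg2+, Zn2+. Control set: EDTA negative control, DMSO positive control.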
PMI act hi M6P – human PMI activators, high substrate, primary screen, biochemical, fluorescence intensity, near-saturating mannose 6-phosphate | activation factor at 20 µM | coupled PMI enzyme assay, resazurin fluorescence, 20 min; hits give high values; 1 = untreated enzyme, 0 = substrate-free blank | AID 1216, 2008 | 0.34% of 190,000 active;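 active = activation factor of 2 or more at 20 µM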
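Material: human phosphomannose isomerase with PGI, G6PDH, diaphorase coupling enzymes / Reagent: Man-6-P substrate 1.0 mM / Dosing: single compound dose of 20 µM, 1% DMSO final / Incubation: enzyme reaction with compound 20 min at room temperature / Signal: resorufin fluorescence (Ex 544/Em 590 nm) from resazurin via diaphorase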
Numbers without * were called inactive; · = no result given.

SMILES | TNAP inh hi DEA | Rad51 HR inh | TNAP inh noacc | PMI activator | TNAP act hi DEA | PMI act hi M6P
COCCN=C1Sc2nc3ccc(C)cc3cc2CN1Cc1ccco1 | 3.3 | -7.4 | -1.4 | 1.6 | 1 | 2.1*
CCCc1nn2c(N)c(/C=C3\C=Nc4ccccc43)c(=O)nc2s1 | 4.8 | 5.2 | 58.2* | 1 | 1 | 1
COc1cc(C)c2c(c1C=O)Oc1c(c(C)c(O)c3c1C(O)OC3=O)OC2=O (stereo not drawn) | 20.6 | 47.4* | 15.6 | 1 | 0.8 | 0.9
COC(=O)c1cc(-c2ccc(Cl)cc2Cl)n[nH]1 | 2.5 | -7.8 | 81.4* | 0.9 | 1 | 0.9
OCC1(CCOc2ccccc2)CCN(Cc2ccc3cccc(F)c3n2)CC1 | -5.7 | -153.9 | -7.9 | 0.9 | 1.1 | 1
CCN(CC)c1ccc(N2C(=O)CSC2=S)cc1 | 9.9 | 13.7 | 57.0* | · | 0.9 | ·
CC(=O)Oc1ccc2occ(/C=N/c3cc(=O)[nH]c(=S)[nH]3)c(=O)c2c1 | · | -11.2 | · | · | · | ·
O=C(O)c1sc2cc(C(F)(F)F)cnc2c1-c1ccccc1 | -0.7 | -0.9 | -7.3 | 1 | 1 | 1.1
Cc1ccc(-n2[nH]c(C)c(/C=N/Nc3ccc([N+](=O)[O-])cc3[N+](=O)[O-])c2=O)cc1 | 51.3* | 4.3 | 35.0 | 0.9 | 0.5 | 1.1
O=C(Nc1ccc2c(c1)OCCO2)c1cccc(S(=O)(=O)N2CCOCC2)c1 | -7.0 | 0.5 | -1.7 | 1.1 | 1.1 | 1
COc1ccc(C2=NN(C3=NN=C(N)Cc4ncnn43)C(O)(C(F)(F)F)C2)cc1 (stereo not drawn) | -3.6 | 56.4* | -173.1 | 0.8 | 1 | 0.8
CC(C)(C)NC(=O)c1cc(-c2ccccc2)n[nH]1 | 0.2 | 4.2 | 92.4* | 0.3 | 1 | 1.1
O=C(O)c1cc(N/N=C/c2ccc(OCc3ccccc3)cc2)ccc1Cl | -0.5 | -19.4 | -0.9 | 1.7 | 1 | 2.5*
CC(C)/C=C/C(=O)N1CCC(N2CCC(C(=O)N3CCOCC3)CC2)CC1 | -4.7 | 17.7 | -13.5 | 0.9 | 1 | 1
CCN(Cc1ccccc1)c1ccc(/C=N/NS(=O)(=O)c2cccc([N+](=O)[O-])c2)cc1 | 1.1 | · | -12.9 | 1.5 | 1 | 2*
CC(C)Sc1nsc2nc(=O)c(/C=C3\C=Nc4ccccc43)c(N)n12 | 31.1 | -1.6 | 61.6* | 1 | 0.7 | 0.9
Cc1nnc(NC(=O)CSc2n[nH]c(-c3ccccc3)n2)s1 | -4.5 | 2.6 | 58.8* | 1 | 1 | 1
CCOC(=O)C(=NCC1CCCO1)NNc1ccccc1Cl (stereo not drawn) | · | 43.9* | · | · | · | ·
COc1cc(N=C(N)N=C(N)N)cc(OC)c1 | 4.7 | 7.4 | -0.7 | 1 | 1 | 0.9
COc1ccccc1C(=O)N1CCN(Cc2cn[nH]c2-c2ccc(F)cc2F)CC1 | 4.3 | · | 85.6* | 1 | 1 | 1
COc1ccc(S(=O)(=O)N=Nc2c(O)[nH]c3ccccc23)cc1 | 1.5 | 0.1 | -0.1 | 1.9 | 1 | 2.5*
CSc1nc(-c2ccco2)nn1C(=O)c1ccccc1 | -6.2 | -1.0 | -6.8 | 1 | 1.1 | 1
Cc1ccc(S(=O)(=O)N=Nc2c(O)[nH]c3ccccc23)cc1C | -4.8 | 8.6 | -7.3 | 1.9 | 1 | 2.2*
O=C1CCCC(=O)C1C(=O)C1CCN(S(=O)(=O)c2ccccc2)CC1 | -5.3 | 5.4 | 0.3 | 1.2 | 1.1 | 1.1
CC1CCCN(C(=O)CSc2nc3ncccc3[nH]2)C1 (stereo not drawn) | -4.9 | -0.7 | 53.1* | 0.9 | 1 | 1
O=C(NC12CC3CC(CC(C3)C1)C2)c1ccc(-c2ccccc2Cl)o1 | -5.1 | 1.6 | -10.3 | 0.8 | 1.1 | 0.8
CCNC(=S)N1CCN(CC(=O)Nc2ccc(Br)cc2)CC1 | 4.0 | -7.3 | -11.9 | 0.8 | 1 | 0.9

Screening results as filed in PubChem BioAssay.
